Measurements gathered from unrelated publications.
Each line is one published result; the experiments were not run side by side.
Target: Serine/threonine-protein kinase LATS1 (LATS1, Homo sapiens, UniProt O95835)
Residues used in one study (O95835 1-1130): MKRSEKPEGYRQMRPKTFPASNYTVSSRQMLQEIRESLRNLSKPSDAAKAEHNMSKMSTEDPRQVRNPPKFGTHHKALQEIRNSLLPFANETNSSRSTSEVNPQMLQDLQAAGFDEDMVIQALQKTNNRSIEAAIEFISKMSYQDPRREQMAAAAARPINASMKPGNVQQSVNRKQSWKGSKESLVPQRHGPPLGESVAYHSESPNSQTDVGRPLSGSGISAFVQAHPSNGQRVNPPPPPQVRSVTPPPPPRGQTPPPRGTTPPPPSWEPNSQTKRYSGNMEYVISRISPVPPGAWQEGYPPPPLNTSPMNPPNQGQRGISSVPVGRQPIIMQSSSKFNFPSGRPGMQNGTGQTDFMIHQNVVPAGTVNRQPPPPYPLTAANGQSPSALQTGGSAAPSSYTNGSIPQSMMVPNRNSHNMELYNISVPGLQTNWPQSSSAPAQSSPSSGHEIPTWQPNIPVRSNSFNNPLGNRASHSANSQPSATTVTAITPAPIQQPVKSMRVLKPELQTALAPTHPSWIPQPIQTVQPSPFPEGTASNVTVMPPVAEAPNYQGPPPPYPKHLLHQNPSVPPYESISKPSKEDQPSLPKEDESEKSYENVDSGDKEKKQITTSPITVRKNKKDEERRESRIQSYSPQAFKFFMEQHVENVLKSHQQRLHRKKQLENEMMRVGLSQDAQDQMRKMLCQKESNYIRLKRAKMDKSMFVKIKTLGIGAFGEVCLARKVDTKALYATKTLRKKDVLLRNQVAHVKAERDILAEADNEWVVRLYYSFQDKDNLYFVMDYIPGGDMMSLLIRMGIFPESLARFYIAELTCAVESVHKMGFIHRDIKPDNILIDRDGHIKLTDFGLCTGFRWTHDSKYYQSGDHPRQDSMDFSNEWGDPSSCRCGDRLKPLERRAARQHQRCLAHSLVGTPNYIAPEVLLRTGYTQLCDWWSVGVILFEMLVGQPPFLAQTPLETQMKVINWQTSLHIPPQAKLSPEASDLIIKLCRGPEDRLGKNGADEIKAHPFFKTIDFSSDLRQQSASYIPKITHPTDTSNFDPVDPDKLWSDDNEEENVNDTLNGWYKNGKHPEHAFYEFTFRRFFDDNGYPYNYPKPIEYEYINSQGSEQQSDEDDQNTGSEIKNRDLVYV

c1cncc(-c2cccc(Nc3nccc(NC4CCCCC4)n3)c2)c1 has a remaining binding of 19% (binding; competition with immobilised ligand; 10 µM).
With C=CC(=O)N1CCC(C(=O)NCC(=O)N2CCN(c3nc(-c4cnc(N)nc4C(F)F)nc(N4CCOCC4)n3)CC2)CC1 the remaining binding was 100% (binding; competition with immobilised ligand; 1 µM).
COc1ncc2cc3ccccc3nc2c1C#N gave a remaining binding of 93% (cell-free assay; competition with immobilised ligand; 5 µM).
For O=C(NCCCN1CCOCC1)c1ccc(Nc2ncc(Cl)c(-c3ccc(Cl)s3)n2)cc1, the remaining binding was 42% (binding; competition with immobilised ligand; 1 µM).
For COc1ccnn2ncc(-c3ccnc(N(C)C)n3)c12, the remaining binding was 100% (binding; 1 µM).
Cc1cc(NC(=O)c2cccc(S(F)(F)(F)(F)F)c2)cc(-n2ccn3nc(-c4cccnc4)cc23)c1 has a remaining binding of 100% (cell-free assay; competition with immobilised ligand; 1 µM).
CN(c1nccc(-c2cnn3ncccc23)n1)C1CC1 gave a remaining binding of 82% (binding; 1 µM).
Nc1ncc2c(n1)-c1c([nH]c3ccc(C#CC4CC4)cc13)CCCC2 has a remaining binding of 92% (binding; competition with immobilised ligand; 1 µM).
With C[C@H]1CCN(c2nccc(-c3cnn4ncccc34)n2)C1 the remaining binding was 100% (binding; 1 µM).
With NS(=O)(=O)c1cc(NC(=O)Cc2ccccc2)ccc1Oc1cccc(Cl)c1 the remaining binding was 79% (cell-free assay; competition with immobilised ligand; 1 µM).
COc1cnc(Nc2cccc(S(N)(=O)=O)c2)nc1N1CCN(c2ccccc2)CC1 gave a remaining binding of 100% (binding; competition with immobilised ligand; 1 µM).
For CN(C)c1ncnc(-c2ccc3nc(Nc4cc(CN5CCN(C(=O)CC(F)(F)F)CC5)ccn4)[nH]c3c2)c1Cl, the remaining binding was 95% (cell-free assay; competition with immobilised ligand; 1 µM).
With CN(C)c1nccc(-c2cnn3ncccc23)n1 the remaining binding was 100% (binding; 1 µM).
For Cc1nc(Cc2cccc(C(F)(F)F)c2)sc1-c1ccc(C(N)=O)nc1, the remaining binding was 100% (cell-free assay; competition with immobilised ligand; 1 µM).
For O=C(Nc1c[nH]nc1C(=O)NC1CCNCC1)c1cc(F)cc(F)c1, the remaining binding was 100% (binding; competition with immobilised ligand; 1 µM).
O=C(c1ccc(Nc2ncc(Cl)c(-c3cc4ccccc4s3)n2)cc1)N1CCC(N2CCCC2)CC1 gave a remaining binding of 60% (binding; competition with immobilised ligand; 1 µM).
With N[C@H]1CCN(c2nccc(-c3cnn4ncccc34)n2)C1 the remaining binding was 100% (binding; 1 µM).
The remaining binding of O=C(NCCCC1CCCCC1)c1ccc(CNC(=O)c2cnn(-c3ccccc3)c2C(F)(F)F)cc1 is reported as 100% (cell-free assay; competition with immobilised ligand; 0.1 µM).
CCN1CCN(Cc2ccc(C(=O)Nc3ccc(C)c(Oc4ccc5c(c4)CC(=O)N5)c3)cc2C(F)(F)F)CC1 has a remaining binding of 94% (binding; competition with immobilised ligand; 1 µM).
The remaining binding of CN(C)c1nccc(-c2cnc3ncccn23)n1 is reported as 100% (binding; 1 µM).
CCCCN(CCCC)C(=O)CN1C[C@@H](c2cc(OC)c3c(c2)OCO3)[C@H](C(=O)O)[C@H]1CC(C)(C)CCC has a remaining binding of 75.2% (cell-free assay; competition with immobilised ligand; 1 µM).
